“And” between values parts separate entries of the source, which are not always exact repeats. Equal entries are not always repeated.
System: U2OS
Assay: Multiplex assay against U2OS
Type: toxicity, cell-based
Conditions: human
Outline: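 Values for tubulin, mitochondrial-mass and membrane-permeability phenotypes are per cents of cells with healthy nuclei. These cells were identified by CellPathfinder machine-learning gating of live cells that had been stained at seeding with Hoechst33342, BioTracker Green Microtubule Cytoskeleton Dye, MitoTracker Red and Annexin V Alexa Fluor 680 and imaged on a CQ1 microscope at 37°C and 5% CO2 after compound addition. The gating first set Hoechst high-intensity objects apart from normal cells, then split normal cells into healthy, pyknosed or fragmented nuclei, and pyknosed cells into mitotic or apoptotic.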

[1] = 12 h, 1 µM, compound concentration 1 uM
[2] = 12 h, 10 µM, compound concentration 10 uM
[3] = 24 h, 1 µM, compound concentration 1 uM
[4] = 24 h, 10 µM, compound concentration 10 uM
[5] = 48 h, 1 µM, compound concentration 1 uM
[6] = 48 h, 10 µM, compound concentration 10 uM

O=C(NCCNCC(O)COc1ccc(O)cc1)N1CCOCC1.O=C(NCCNCC(O)COc1ccc(O)cc1)N1CCOCC1.O=C(O)/C=C/C(=O)O (stereo unspecified) [XAMOTEROL FUMARATE]
Population Apoptotic (%) [1]: 71% and 83%
Population Fragmented Nuclei (%) [1]: 27% and 19%
Population Healthy Nuclei (%) [1]: 66% and 68%
Population Hoechst High Intensity Objects (%) [1]: 2% and 3%
Population Membrane Permeable-Phenotype (%) [1]: 6% and 13%
Population Mitochondria Different-Phenotype (%) [1]: 1%
Population Mitotic Cells (%) [1]: 28% and 16%
Population Normal (%) [1]: 97% and 96%
Population Pyknosed Nuclei (%) [1]: 5% and 11%
Population Tubulin-Different-Phenotype (%) [1]: 2% and 5%
Total Cell Count [1]: 265 and 110
Population Apoptotic (%) [2]: 92% and 100%
Population Fragmented Nuclei (%) [2]: 28% and 15%
Population Healthy Nuclei (%) [2]: 60% and 73%
Population Hoechst High Intensity Objects (%) [2]: 0% and 4%
Population Membrane Permeable-Phenotype (%) [2]: 6% and 4%
Population Mitochondria Different-Phenotype (%) [2]: 2% and 3%
Population Mitotic Cells (%) [2]: 7% and 0%
Population Normal (%) [2]: 99% and 95%
Population Pyknosed Nuclei (%) [2]: 11%
Population Tubulin-Different-Phenotype (%) [2]: 4% and 7%
Total Cell Count [2]: 239 and 118
Population Apoptotic (%) [3]: 85% and 80%
Population Fragmented Nuclei (%) [3]: 24% and 18%
Population Healthy Nuclei (%) [3]: 68% and 69%
Population Hoechst High Intensity Objects (%) [3]: 0% and 1%
Population Membrane Permeable-Phenotype (%) [3]: 5% and 10%
Population Mitochondria Different-Phenotype (%) [3]: 0% and 4%
Population Mitotic Cells (%) [3]: 15% and 20%
Population Normal (%) [3]: 99% and 98%
Population Pyknosed Nuclei (%) [3]: 6% and 11%
Population Tubulin-Different-Phenotype (%) [3]: 1% and 5%
Total Cell Count [3]: 312 and 129
Population Apoptotic (%) [4]: 89% and 78%
Population Fragmented Nuclei (%) [4]: 22% and 16%
Population Healthy Nuclei (%) [4]: 66% and 70%
Population Hoechst High Intensity Objects (%) [4]: 1%
Population Membrane Permeable-Phenotype (%) [4]: 6%
Population Mitochondria Different-Phenotype (%) [4]: 2%
Population Mitotic Cells (%) [4]: 10% and 21%
Population Normal (%) [4]: 98%
Population Pyknosed Nuclei (%) [4]: 10% and 12%
Population Tubulin-Different-Phenotype (%) [4]: 2% and 6%
Total Cell Count [4]: 270 and 152
Population Apoptotic (%) [5]: 90% and 91%
Population Fragmented Nuclei (%) [5]: 18% and 23%
Population Healthy Nuclei (%) [5]: 75% and 62%
Population Hoechst High Intensity Objects (%) [5]: 1% and 2%
Population Membrane Permeable-Phenotype (%) [5]: 4% and 6%
Population Mitochondria Different-Phenotype (%) [5]: 2% and 3%
Population Mitotic Cells (%) [5]: 9% and 8%
Population Normal (%) [5]: 98% and 97%
Population Pyknosed Nuclei (%) [5]: 6% and 13%
Population Tubulin-Different-Phenotype (%) [5]: 2% and 4%
Total Cell Count [5]: 472 and 171
Population Apoptotic (%) [6]: 89% and 94%
Population Fragmented Nuclei (%) [6]: 18% and 17%
Population Healthy Nuclei (%) [6]: 68% and 73%
Population Hoechst High Intensity Objects (%) [6]: 1% and 2%
Population Membrane Permeable-Phenotype (%) [6]: 2% and 4%
Population Mitochondria Different-Phenotype (%) [6]: 1% and 4%
Population Mitotic Cells (%) [6]: 10% and 5%
Population Normal (%) [6]: 98% and 97%
Population Pyknosed Nuclei (%) [6]: 12% and 9%
Population Tubulin-Different-Phenotype (%) [6]: 2% and 6%
Total Cell Count [6]: 392 and 206

— ChEMBL document CHEMBL5724801, “EUbOPEN Chemogenomics Library - Multiplex” (2024)
